Assay results taken from ChEMBL document CHEMBL1671794, “Synthesis and SAR studies on azetidine-containing dipeptides as HCMV inhibitors” (Bioorg Med Chem, 2011).
Activity calls are given as the source filed them. The calls are words filed in the database; no cut-off is given here.

System: Vaccinia virus
Experiment: Antiviral activity against Vaccinia virus infected in HELF assessed as virus-induced cytopathogenicity at 20 to 100 uM after 4 days by microscopy
Format: functional, organism-based
Conditions: Orthopoxvirus vaccinia
Summary of the method: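 Near-confluent MDCK (influenza) or confluent HEL monolayers were inoculated with 100 CCID50 of virus. After 1-h adsorption, residual virus was removed, and cells were incubated with fivefold serial dilutions of compound. Cytopathicity was scored microscopically once untreated infected controls reached complete CPE. Minimal cytotoxic concentration was read as microscopically visible alteration of cell morphology.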

Compound: C[C@H](NC(=O)[C@]1(Cc2ccccc2)CCN1C(=O)OCC1c2ccccc2-c2ccccc21)C(N)=O
- Activity: inactive
